Reference: ChEMBL document CHEMBL1641498, “Synthesis and structure-activity relationships of novel benzoxaboroles as a new class of antimalarial agents” (Bioorg Med Chem Lett, 2011)
≈ marks a conversion by molar mass, not a printed value.

tested on: not listed separately; experiment: Solubility of the compound in water at pH 7; assay type: physicochemical; conditions: not given

For `O=C(O)CCc1cccc2c1B(O)OC2`, the solubility was 750 µg/mL (≈ 3.64 mM).

tested on: HeLa; experiment: Cytotoxicity against human HeLa cells after 72 hrs by MTT assay; assay type: cell-based; conditions: not given
Method in brief: (§1)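 Each cell line exposed to compounds over a 12-point concentration curve in triplicate for 72 h; viability read by MTT, IC50 determined.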

`O=C(O)CCc1cccc2c1B(O)OC2` gave an IC50 greater than 100000 nM.

tested on: Jurkat; experiment: Cytotoxicity against human Jurkat cells after 72 hrs by MTT assay; assay type: cell-based; conditions: not given; method in brief: as §1

`O=C(O)CCc1cccc2c1B(O)OC2` gave an IC50 of 60500 nM.

tested on: Plasmodium falciparum; experiment: Antimalarial activity against Plasmodium falciparum W2 infected in human erythrocytes assessed as reduction of parasitemia after 48 hrs by flow cytometry; assay type: functional, organism-based; conditions: W2, 48 h
Method in brief: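 Erythrocytic-stage W2 parasites cultured in human erythrocytes in RPMI-1640 with 10% human serum or 0.5% Albumax; sorbitol-synchronized to ring stage. Serial dilutions from 10 mM stocks; 2% hematocrit, 1% parasitemia, 3% O2/5% CO2/N2, 48 h.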

First: O=C(O)CCCc1cccc2c1B(O)OC2
Second: O=C(O)CCCCc1cccc2c1B(O)OC2
The IC50 of the first is 3.2-fold lower: 620 nM for the first, 2010 nM for the second.

First: O=C(O)CCc1cccc2c1B(O)OCC2
Second: O=C(O)CCc1cccc2c1B(O)OC2
The IC50 of the first is higher: greater than 5000 nM for the first, 26 nM for the second. The second is the more potent here.

Going from `OB1OCc2cccc(CCc3nn[nH]n3)c21` to `NCCCc1cccc2c1B(O)OC2`, the IC50 rises from 160 nM to 520 nM (3.2-fold).

Compared with `NC(=O)CCc1cccc2c1B(O)OC2`, `CC(=O)CCc1cccc2c1B(O)OC2` is 2.1-fold higher in IC50: 1300 nM for the first, 2720 nM for the second. The first is the more potent here.

`CC1(C)OB(O)c2c(CCC(=O)O)cccc21` and `O=C(O)CCc1cccc2c1COB2O` cannot be ordered by IC50: greater than 5000 nM for the first, greater than 5000 nM for the second.

Going from `O=C(O)CCc1ccc2c(c1)B(O)OC2` to `O=C(O)CCc1ccc2c(c1)COB2O`, the IC50 rises from 120 nM to 2890 nM (24-fold).

First: COC(=O)CCc1cccc2c1B(O)OC2
Second: CN(C)C(=O)CCc1cccc2c1B(O)OC2
The IC50 of the first is lower: 320 nM for the first, greater than 5000 nM for the second.

Compared with `N#CCCc1cccc2c1B(O)OC2`, `CC(C)(Cc1cccc2c1B(O)OC2)C(=O)O` is higher in IC50: 1020 nM for the first, greater than 5000 nM for the second. The first is the more potent here.

Compared with `O=C(O)CNc1cccc2c1B(O)OC2`, `O=C(O)COc1cccc2c1B(O)OC2` is 2.1-fold lower in IC50: 950 nM for the first, 460 nM for the second.

First: CN(CC(=O)O)c1cccc2c1B(O)OC2
Second: O=C(CCc1cccc2c1B(O)OC2)NS(=O)(=O)C1CC1
The IC50 of the first is higher: greater than 5000 nM for the first, 460 nM for the second. The second is the more potent here.
